Results from ChEMBL document CHEMBL5154713, “Illuminating a Dark Kinase: Structure-Guided Design, Synthesis, and Evaluation of a Potent Nek1 Inhibitor and Its Effects on the Embryonic Zebrafish Pronephros” (J Med Chem, 2022).
Converted amounts (≈) assume the structure as drawn.

Assays:
[1] = target: Phosphatidylinositol 4,5-bisphosphate 3-kinase catalytic subunit beta isoform (Homo sapiens) (UniProt P42338); assay: Inhibition of human full length recombinant PI3Kbeta assessed as residual activity using phosphatidylinositol 4,5-bisphosphate as substrate at 1 uM incubated for 40 mins in presence of ATP by HTRF assay relative to control
[2] = target: Protein kinase C alpha type (Homo sapiens) (UniProt P17252); assay: Inhibition of recombinant human full length PKCalpha assessed as residual activity at 1 uM using histone H1 as substrate measured after 40 mins in presence of [gamma33P]ATP by radiometric scintillation counting method relative to control
How it was run: (§1)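 Commercial radiometric panel of 50 kinases. Each recombinant human kinase was tested at a single compound concentration of 1 μM. ATP was set within 15 μM of the apparent Km for ATP for each kinase. Residual activity is relative to control and is the mean of two independent experiments.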

[3] = Toxicity in fluorescence-labelled Zebrafish pronephron assessed as increase in growth of fluid-filled cysts at 10 to 20 uM; set-up: species or system Danio rerio; conditions: in vivo, dose 10-20 µM
How it was run: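 Wild-type embryos exposed from 6 hpf to E3/0.2% DMSO controls or 10 and 20 μM compound, in E3 with 75 μM PTU. At 48 h, 100 nM PT-Yellow for 20 min, washed, then returned to compound up to 96 h total. Anesthetized embryos imaged in agarose molds by widefield microscopy, 33 Z-slices. Tubule fluorescence and area quantified from summed deconvolved projections. n = 3–5.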

[4] = target: Calcium/calmodulin-dependent protein kinase type 1G (Homo sapiens) (UniProt Q96NX5); assay: Inhibition of recombinant full length human CaMK1gamma assessed as residual activity at 1 uM using KKLRRTLSFAEPG as substrate incubated for 40 mins in presence of [gamma-33ATP] by radiometric scintillation counting analysis relative to control; how it was run: as §1
[5] = target: Tyrosine-protein kinase SYK (Homo sapiens) (UniProt P43405); assay: Inhibition of recombinant full-length human Syk at 1 uM assessed as residual activity at 1 uM using poly(Glu, Tyr) 4:1 as substrate measured after 40 mins in presence of [gamma33P]ATP by radiometric scintillation counting method relative to control; how it was run: as §1
[6] = Permeability across apical to basolateral side in human Caco-2 cells assessed as drug recovery at pH 6.5 to 7.4 by HPLC-MS/MS analysis; assay type: ADME, cell-based; conditions: Caco-2, pH 6.5, read-out: Drug recovery
How it was run: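 Commercial Caco-2 assay, apical-to-basolateral direction at pH 6.5/7.4. Permeability and percent recovery taken from HPLC-MS/MS peak area response. Propranolol, labetalol, colchicine and ranitidine run in parallel as references.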

[7] = Toxicity in wild-type Zebrafish embryos assessed as lethality at 30 uM measured after 72 hrs; set-up: species or system Danio rerio; conditions: in vivo
How it was run: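 Wild-type zebrafish embryos with intact chorions were selected at 4 hpf, 15 per group, in E3 medium. At 6 hpf a 10× dilution of a DMSO stock was added to give final concentrations of 0.05–30 μM. Survival was scored every 24 h by heartbeat over 120 h. The 30 μM group was run in 5 replicates and the others at least in triplicate.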

[8] = target: Eukaryotic elongation factor 2 kinase (Homo sapiens) (UniProt O00418); assay: Inhibition of human eEF-2K (2 to end residues) assessed as residual activity at 1 uM using RKKFGESEKTKTKEFL as substrate incubated for 40 mins in presence of [gamma 33P]-ATP by radiometric scintillation counting assay relative to control; how it was run: as §1
[9] = target: Serine-protein kinase ATM (Homo sapiens) (UniProt Q13315); assay: Inhibition of human full length recombinant ATM assessed as residual activity at 1 uM using GST-cMyc-p53 as substrate incubated for 40 mins in presence of ATP by HTRF assay relative to control
[10] = target: Glycogen synthase kinase-3 beta (Homo sapiens) (UniProt P49841); assay: Inhibition of human GSK3beta (2 to end residues) assessed as residual activity using YRRAAVPPSPSLSRHSSPHQS(p) EDEEE as substrate at 1 uM incubated for 40 mins in presence of [gamma 33P]-ATP by radiometric scintillation counting assay relative to control; how it was run: as §1
[11] = target: Serine/threonine-protein kinase 4 (Homo sapiens) (UniProt Q13043); assay: Inhibition of human full length recombinant MST1 assessed as residual activity at 1 uM using KKSRGDYMTMQIG as substrate incubated for 40 mins in presence of [gamma 33P]-ATP by radiometric scintillation counting assay relative to control; how it was run: as §1
[12] = target: Serine/threonine-protein kinase Nek2 (Homo sapiens) (UniProt P51955); assay: Inhibition of human full length recombinant NEK2 assessed as residual activity at 1 uM using poly(Glu, Tyr) 4:1 as substrate incubated for 40 mins in presence of [gamma 33P]-ATP by radiometric scintillation counting assay relative to control; how it was run: as §1
[13] = target: Serine/threonine-protein kinase Nek11 (Homo sapiens) (UniProt Q8NG66); assay: Inhibition of human full length recombinant NEK11 assessed as residual activity at 1 uM using myelin basic protein as substrate incubated for 40 mins in presence of [gamma 33P]-ATP by radiometric scintillation counting assay relative to control; how it was run: as §1
[14] = target: Phosphatidylinositol 4,5-bisphosphate 3-kinase catalytic subunit alpha isoform (Homo sapiens) (UniProt P42336); assay: Inhibition of human full length recombinant PI3Kalpha assessed as residual activity at 1 uM using phosphatidylinositol 4,5-bisphosphate as substrate incubated for 40 mins in presence of ATP by HTRF assay relative to control
[15] = target: Mitogen-activated protein kinase 14 (Homo sapiens) (UniProt Q16539); assay: Inhibition of recombinant human full length SAPK2a assessed as residual activity at 1 uM using myelin basic protein as substrate measured after 40 mins in presence of [gamma33P]ATP by scintillation counting method relative to control; how it was run: as §1
[16] = target: Phosphatidylinositol 4,5-bisphosphate 3-kinase catalytic subunit gamma isoform (Homo sapiens) (UniProt P48736); assay: Inhibition of human full length PI3Kgamma assessed as residual activity at 1 uM using phosphatidylinositol-4, 5-bisphosphate as substrate incubated for 40 mins in presence of ATP by HTRF assay relative to control
[17] = target: Serine/threonine-protein kinase PLK3 (Homo sapiens) (UniProt Q9H4B4); assay: Inhibition of recombinant human Plk3 (19 to 301 residues) assessed as residual activity at 1 uM using casein as substrate measured after 40 mins in presence of [gamma33P]ATP by radiometric scintillation counting method relative to control; how it was run: as §1
[18] = Solubility of the compound in E3 medium with DMSO incubated for 24 hrs by DAD-HPLC based shake flask method; assay type: physicochemical
How it was run: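 Shake-flask solubility: saturated solution in E3-medium shaken 24 h at 25 °C, then HPLC-DAD at 280 nm. Concentration read by interpolation from a calibration series of 1–100 μM standards in acetonitrile, prepared from a 10 mM DMSO stock. Triplicate.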

Serine/threonine-protein kinase Nek11 (Homo sapiens), sequence (Q8NG66 whole entry, canonical isoform): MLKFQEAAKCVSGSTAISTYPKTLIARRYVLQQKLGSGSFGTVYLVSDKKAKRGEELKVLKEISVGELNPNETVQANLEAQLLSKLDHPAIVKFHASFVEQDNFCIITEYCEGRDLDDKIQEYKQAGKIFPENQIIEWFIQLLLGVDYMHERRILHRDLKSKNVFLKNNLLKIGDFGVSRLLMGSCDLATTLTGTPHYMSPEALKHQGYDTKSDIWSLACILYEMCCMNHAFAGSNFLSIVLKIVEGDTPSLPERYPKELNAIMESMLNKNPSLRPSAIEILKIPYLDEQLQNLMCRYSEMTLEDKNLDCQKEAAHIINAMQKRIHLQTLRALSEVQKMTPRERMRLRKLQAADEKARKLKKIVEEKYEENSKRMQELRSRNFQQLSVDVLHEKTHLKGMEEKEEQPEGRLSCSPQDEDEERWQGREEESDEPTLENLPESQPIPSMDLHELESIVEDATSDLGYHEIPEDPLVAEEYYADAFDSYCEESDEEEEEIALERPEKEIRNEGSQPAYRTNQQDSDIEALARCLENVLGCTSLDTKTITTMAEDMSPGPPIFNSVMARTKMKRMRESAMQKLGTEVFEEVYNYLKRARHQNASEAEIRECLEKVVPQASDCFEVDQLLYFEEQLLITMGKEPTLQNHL
Phosphatidylinositol 4,5-bisphosphate 3-kinase catalytic subunit beta isoform (Homo sapiens), sequence (P42338 whole entry, looked up, canonical isoform): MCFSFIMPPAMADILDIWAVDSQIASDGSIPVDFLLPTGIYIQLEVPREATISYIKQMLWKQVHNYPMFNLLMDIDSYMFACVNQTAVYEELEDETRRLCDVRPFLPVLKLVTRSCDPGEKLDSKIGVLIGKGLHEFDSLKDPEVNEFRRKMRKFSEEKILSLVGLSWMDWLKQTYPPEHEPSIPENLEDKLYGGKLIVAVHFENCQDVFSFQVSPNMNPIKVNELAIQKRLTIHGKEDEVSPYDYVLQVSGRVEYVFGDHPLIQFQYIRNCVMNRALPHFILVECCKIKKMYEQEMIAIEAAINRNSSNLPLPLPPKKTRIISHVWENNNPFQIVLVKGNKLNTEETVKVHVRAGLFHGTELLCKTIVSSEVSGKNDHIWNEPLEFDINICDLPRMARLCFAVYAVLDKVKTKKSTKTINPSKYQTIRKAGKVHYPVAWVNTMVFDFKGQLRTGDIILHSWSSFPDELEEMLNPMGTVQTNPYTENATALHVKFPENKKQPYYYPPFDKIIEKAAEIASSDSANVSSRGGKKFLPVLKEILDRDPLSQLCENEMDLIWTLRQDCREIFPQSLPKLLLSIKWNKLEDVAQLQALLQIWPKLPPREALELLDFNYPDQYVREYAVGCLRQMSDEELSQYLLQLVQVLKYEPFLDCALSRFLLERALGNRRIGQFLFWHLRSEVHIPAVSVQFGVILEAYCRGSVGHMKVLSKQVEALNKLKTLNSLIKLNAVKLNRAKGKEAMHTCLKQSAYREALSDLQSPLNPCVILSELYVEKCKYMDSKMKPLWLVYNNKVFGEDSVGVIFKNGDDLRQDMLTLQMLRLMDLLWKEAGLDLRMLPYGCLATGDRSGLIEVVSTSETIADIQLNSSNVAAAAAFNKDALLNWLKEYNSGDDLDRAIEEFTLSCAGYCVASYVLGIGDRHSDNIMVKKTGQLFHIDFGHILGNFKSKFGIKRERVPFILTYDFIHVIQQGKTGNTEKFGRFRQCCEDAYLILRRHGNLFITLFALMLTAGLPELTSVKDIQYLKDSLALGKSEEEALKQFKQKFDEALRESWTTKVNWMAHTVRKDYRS
Serine-protein kinase ATM (Homo sapiens), sequence (Q13315 whole entry): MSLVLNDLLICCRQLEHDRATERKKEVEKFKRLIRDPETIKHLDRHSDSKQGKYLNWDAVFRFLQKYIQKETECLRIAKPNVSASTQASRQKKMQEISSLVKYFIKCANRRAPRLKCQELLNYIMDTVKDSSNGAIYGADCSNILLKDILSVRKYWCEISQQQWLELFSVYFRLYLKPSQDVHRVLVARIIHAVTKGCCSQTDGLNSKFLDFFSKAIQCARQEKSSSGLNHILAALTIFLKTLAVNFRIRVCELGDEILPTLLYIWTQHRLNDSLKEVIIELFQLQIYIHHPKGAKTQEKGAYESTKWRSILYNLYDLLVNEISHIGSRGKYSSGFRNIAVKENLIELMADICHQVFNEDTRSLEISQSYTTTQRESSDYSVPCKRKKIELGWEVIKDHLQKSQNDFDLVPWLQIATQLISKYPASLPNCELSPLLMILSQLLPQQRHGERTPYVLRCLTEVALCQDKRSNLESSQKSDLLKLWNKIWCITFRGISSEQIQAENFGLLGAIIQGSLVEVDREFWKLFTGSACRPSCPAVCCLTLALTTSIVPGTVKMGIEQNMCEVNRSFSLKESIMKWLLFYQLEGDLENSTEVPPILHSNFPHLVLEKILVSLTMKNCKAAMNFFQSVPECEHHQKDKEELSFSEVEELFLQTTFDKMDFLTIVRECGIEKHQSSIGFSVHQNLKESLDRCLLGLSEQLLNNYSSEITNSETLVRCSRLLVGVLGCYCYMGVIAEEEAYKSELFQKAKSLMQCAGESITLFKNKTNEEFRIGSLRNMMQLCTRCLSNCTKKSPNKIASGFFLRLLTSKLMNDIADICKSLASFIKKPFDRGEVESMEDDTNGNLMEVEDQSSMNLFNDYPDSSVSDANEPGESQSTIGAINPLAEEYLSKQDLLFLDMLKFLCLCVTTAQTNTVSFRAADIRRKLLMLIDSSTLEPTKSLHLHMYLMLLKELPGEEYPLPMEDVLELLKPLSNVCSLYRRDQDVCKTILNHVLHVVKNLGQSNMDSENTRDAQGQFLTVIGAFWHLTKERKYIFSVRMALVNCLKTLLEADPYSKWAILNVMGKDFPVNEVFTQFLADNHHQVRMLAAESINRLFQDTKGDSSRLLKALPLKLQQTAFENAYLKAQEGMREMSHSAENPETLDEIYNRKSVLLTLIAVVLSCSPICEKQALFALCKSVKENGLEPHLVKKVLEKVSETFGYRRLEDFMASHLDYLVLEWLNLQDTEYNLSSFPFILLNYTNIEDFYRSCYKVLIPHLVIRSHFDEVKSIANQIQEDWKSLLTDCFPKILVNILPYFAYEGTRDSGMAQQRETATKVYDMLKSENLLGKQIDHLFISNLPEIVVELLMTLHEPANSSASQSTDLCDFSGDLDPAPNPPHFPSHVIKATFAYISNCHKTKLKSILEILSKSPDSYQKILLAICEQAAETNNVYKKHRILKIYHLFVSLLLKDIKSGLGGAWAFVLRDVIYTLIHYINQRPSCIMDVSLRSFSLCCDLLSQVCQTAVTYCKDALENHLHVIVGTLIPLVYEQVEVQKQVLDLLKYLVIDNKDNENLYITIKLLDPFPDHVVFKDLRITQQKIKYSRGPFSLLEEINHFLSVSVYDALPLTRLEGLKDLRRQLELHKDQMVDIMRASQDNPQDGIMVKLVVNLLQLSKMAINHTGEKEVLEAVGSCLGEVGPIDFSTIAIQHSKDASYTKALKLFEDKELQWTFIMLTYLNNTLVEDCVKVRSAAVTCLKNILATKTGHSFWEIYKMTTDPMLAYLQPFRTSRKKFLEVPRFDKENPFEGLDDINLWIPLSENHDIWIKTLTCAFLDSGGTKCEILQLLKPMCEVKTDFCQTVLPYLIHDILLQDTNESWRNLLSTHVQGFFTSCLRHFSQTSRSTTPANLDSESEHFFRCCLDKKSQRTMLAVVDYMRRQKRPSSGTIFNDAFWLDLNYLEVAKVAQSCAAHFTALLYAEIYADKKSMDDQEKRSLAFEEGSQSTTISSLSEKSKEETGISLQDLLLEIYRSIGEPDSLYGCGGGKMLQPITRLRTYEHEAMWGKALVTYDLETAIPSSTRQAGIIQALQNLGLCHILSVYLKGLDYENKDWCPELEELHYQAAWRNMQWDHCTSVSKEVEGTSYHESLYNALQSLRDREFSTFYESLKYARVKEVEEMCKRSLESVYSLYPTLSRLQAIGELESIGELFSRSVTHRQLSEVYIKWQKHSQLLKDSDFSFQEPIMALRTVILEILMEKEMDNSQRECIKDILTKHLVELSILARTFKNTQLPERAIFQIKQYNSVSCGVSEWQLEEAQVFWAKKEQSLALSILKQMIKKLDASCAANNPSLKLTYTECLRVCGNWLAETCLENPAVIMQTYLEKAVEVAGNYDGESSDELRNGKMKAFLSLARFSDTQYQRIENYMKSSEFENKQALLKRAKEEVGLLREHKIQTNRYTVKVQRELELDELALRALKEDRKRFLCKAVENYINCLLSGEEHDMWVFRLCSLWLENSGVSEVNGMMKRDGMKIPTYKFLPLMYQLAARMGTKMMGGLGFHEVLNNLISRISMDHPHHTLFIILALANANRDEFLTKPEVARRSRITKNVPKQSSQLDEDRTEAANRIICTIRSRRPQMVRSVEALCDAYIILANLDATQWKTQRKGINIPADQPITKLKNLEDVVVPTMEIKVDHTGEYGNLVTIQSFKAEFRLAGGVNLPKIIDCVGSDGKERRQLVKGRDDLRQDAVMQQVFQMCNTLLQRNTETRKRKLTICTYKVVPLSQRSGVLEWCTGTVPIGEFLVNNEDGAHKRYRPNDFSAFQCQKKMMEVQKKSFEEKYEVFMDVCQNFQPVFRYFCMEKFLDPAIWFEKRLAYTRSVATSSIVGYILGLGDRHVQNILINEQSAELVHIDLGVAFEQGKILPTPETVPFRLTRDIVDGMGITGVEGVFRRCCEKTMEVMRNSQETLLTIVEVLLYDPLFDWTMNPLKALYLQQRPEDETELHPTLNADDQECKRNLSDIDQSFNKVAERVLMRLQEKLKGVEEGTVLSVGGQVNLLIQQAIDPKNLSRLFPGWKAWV
Mitogen-activated protein kinase 14 (Homo sapiens), sequence (Q16539 whole entry, canonical isoform): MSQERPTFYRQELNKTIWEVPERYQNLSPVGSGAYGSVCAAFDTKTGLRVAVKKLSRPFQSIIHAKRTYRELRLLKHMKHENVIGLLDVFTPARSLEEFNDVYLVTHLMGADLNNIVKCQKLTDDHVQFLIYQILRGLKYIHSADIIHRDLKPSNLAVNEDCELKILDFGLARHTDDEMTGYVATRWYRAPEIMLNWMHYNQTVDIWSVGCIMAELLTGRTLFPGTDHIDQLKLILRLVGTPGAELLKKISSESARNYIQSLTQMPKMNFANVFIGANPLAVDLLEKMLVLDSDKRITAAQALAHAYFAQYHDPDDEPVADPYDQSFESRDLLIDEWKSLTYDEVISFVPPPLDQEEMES

With O=S(=O)(N[C@@H](CO)Cc1c[nH]c2ccccc12)c1ccc(-c2ccnc3[nH]ccc23)cc1 the Activity [1] was > 75%, the Activity [2] was > 75% and the Activity [3] was “Toxic”. The Activity [4] was > 75%, the Activity [5] was > 75% and the recovery [6] was 45%. For the same compound, the Activity [7] was “Toxic”, the Activity [8] was > 75% and the Activity [9] was > 75%. For the same compound, the Activity [10] was > 75%, the Activity [11] was > 75% and the Activity [12] was > 75%. The Activity [13] was > 75%, the Activity [14] was > 75% and the Activity [15] was > 75%. For the same compound, the Activity [16] was > 75%, the Activity [17] was > 75% and the solubility at 24 h [18] was 13.9 µg/mL (≈ 31.1 µM).
